Assay results taken from ChEMBL document CHEMBL1136201, “Synthesis and binding selectivity of 7- and 15-decylbenzolactone-V8 for the C1 domains of protein kinase C isozymes” (Bioorg Med Chem Lett, 2003).

Experiments:
[1] = biological target: T1, Protein kinase C epsilon type (Homo sapiens, UniProt Q02156); assay: Displacement of [3H]-PDBu from protein kinase C epsilon-C1A domain
T1 sequence (Q02156 whole entry): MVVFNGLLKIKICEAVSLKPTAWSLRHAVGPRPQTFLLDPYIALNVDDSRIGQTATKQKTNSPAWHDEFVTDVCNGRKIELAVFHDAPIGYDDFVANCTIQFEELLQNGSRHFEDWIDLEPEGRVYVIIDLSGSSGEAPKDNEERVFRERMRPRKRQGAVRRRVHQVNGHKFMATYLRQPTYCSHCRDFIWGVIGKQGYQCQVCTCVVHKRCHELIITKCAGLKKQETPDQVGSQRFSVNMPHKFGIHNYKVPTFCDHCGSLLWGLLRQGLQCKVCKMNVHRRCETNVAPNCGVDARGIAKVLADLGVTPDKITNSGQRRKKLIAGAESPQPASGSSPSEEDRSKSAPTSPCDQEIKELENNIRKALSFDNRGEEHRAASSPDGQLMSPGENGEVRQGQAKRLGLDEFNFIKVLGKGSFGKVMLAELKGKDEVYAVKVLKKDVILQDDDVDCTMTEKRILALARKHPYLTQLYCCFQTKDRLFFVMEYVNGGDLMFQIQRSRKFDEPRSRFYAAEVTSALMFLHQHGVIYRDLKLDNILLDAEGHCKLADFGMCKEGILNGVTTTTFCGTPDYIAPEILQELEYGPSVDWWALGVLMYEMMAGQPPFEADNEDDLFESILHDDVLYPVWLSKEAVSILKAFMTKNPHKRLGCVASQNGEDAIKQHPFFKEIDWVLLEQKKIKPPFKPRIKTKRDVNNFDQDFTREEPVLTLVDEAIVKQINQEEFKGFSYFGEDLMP
In short: (§1)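 Synthetic C1 peptides of about 50 amino acids, used as surrogates for the PKC C1 domains, were incubated with [3H]phorbol 12,13-dibutyrate (PDBu). Competitor was assessed by inhibition of specific [3H]PDBu binding. […] Values are given with standard deviation from at least two separate experiments.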

[2] = biological target: T2, Protein kinase C delta type (Homo sapiens, UniProt Q05655); assay: Displacement of [3H]PDBu from protein kinase C Delta-C1A domain; in short: as §1
T2 sequence (Q05655 whole entry, the tested form may be a part): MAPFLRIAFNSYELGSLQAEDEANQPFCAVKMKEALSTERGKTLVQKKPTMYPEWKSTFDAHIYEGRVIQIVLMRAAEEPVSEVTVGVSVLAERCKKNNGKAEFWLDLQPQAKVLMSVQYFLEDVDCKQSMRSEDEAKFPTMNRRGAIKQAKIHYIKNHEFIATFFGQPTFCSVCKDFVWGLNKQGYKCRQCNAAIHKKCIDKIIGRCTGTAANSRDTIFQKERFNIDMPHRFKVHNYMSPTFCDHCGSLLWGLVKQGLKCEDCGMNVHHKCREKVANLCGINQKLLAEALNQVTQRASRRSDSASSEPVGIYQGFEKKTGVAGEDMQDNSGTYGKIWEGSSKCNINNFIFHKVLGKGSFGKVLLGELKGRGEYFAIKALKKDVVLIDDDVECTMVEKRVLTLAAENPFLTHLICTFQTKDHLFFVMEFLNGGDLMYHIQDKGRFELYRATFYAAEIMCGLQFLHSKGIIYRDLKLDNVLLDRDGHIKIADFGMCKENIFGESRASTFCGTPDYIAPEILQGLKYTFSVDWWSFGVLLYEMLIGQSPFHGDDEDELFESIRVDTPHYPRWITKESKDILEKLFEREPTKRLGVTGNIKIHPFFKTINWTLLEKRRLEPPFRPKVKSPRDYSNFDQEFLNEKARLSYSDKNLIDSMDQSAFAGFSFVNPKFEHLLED

[3] = biological target: T2, Protein kinase C delta type; assay: Displacement of [3H]PDBu from protein kinase C Delta-C1B domain; in short: as §1
[4] = biological target: T1, Protein kinase C epsilon type; assay: Displacement of [3H]-PDBu from protein kinase C epsilon-C1B domain; in short: as §1
[5] = biological target: T3, Protein kinase C eta type (Homo sapiens, UniProt P24723); assay: Displacement of [3H]PDBu from protein kinase C eta-C1A domain; in short: as §1
T3 sequence (P24723 whole entry, the tested form may be a part): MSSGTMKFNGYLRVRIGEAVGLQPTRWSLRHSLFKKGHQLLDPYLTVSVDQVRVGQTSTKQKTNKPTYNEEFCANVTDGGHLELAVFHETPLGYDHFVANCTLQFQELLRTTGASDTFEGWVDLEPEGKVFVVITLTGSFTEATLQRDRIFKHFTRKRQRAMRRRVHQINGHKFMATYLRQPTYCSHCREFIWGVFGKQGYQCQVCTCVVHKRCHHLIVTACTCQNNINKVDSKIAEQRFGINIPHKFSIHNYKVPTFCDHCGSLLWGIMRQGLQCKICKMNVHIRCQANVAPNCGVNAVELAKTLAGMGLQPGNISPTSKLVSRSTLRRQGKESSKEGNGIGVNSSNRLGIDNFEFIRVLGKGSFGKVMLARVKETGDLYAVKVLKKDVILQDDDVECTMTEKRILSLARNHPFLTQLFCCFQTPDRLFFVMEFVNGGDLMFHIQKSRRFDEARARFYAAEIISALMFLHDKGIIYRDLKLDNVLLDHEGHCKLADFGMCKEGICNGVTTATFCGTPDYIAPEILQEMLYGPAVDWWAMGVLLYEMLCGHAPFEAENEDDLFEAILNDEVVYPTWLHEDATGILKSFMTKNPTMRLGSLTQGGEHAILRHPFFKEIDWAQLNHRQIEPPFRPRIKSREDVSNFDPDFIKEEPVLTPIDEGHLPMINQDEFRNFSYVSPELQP

[6] = biological target: T3, Protein kinase C eta type; assay: Displacement of [3H]PDBu from protein kinase C eta-C1B domain; in short: as §1
[7] = biological target: T4, Protein kinase C alpha type (Homo sapiens, UniProt P17252); assay: Displacement of [3H]PDBu from protein kinase C Alpha-C1B domain; in short: as §1
[8] = biological target: T5, Protein kinase C beta type (Homo sapiens, UniProt P05771); assay: Displacement of [3H]PDBu from protein kinase C Beta-C1A domain; in short: as §1
T5 sequence (P05771 whole entry, the tested form may be a part): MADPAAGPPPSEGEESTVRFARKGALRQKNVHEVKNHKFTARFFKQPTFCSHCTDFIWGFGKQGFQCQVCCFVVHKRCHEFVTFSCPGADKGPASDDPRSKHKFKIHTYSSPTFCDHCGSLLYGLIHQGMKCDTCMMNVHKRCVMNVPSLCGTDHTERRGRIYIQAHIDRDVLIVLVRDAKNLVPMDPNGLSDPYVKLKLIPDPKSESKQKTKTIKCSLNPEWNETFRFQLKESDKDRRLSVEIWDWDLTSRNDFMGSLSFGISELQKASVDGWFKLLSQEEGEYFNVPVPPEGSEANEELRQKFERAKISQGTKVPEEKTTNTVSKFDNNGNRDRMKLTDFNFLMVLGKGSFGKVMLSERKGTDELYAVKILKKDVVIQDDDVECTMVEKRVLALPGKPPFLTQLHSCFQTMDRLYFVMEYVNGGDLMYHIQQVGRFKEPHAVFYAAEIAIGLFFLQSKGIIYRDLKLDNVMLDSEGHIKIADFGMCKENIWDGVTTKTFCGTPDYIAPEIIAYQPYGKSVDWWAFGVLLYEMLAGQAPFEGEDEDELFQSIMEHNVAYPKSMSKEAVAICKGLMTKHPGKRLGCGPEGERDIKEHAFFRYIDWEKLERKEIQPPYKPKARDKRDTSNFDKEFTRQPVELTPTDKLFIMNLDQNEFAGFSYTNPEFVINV

[9] = biological target: T5, Protein kinase C beta type; assay: Displacement of [3H]PDBu from protein kinase C Beta-C1B domain; in short: as §1
[10] = biological target: Protein kinase C theta type (Homo sapiens, UniProt Q04759); assay: Displacement of [3H]PDBu from protein kinase C Theta-C1B domain; in short: as §1
Protein kinase C theta type, sequence (Q04759 whole entry, the tested form may be a part): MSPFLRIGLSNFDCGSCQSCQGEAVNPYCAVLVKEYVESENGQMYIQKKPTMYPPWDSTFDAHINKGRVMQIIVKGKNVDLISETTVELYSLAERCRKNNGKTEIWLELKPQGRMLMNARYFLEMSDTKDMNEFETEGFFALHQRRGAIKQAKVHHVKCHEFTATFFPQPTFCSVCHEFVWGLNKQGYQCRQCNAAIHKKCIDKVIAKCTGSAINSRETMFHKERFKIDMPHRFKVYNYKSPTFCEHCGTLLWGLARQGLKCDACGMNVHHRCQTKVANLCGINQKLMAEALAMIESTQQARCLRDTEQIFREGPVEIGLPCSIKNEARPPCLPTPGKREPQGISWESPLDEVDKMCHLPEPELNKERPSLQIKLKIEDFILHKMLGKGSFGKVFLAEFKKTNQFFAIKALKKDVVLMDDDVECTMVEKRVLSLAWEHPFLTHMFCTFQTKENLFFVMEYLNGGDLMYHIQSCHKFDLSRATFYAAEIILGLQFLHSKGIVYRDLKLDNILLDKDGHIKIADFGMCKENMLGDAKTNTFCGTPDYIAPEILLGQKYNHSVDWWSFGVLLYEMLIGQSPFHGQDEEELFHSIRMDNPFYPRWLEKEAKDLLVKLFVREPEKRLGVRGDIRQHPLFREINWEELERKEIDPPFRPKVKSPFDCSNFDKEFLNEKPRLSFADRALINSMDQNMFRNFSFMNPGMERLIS

[11] = biological target: T4, Protein kinase C alpha type; assay: Displacement of [3H]PDBu from protein kinase C Alpha-C1A domain; in short: as §1
[12] = biological target: T6, Protein kinase C gamma type (Homo sapiens, UniProt P05129); assay: Displacement of [3H]PDBu from protein kinase C gamma-C1A domain; in short: as §1
[13] = biological target: T6, Protein kinase C gamma type; assay: Displacement of [3H]-PDBu from protein kinase C gamma-C1B domain; in short: as §1

Ki [1] [µM]	Ki [2] [µM]	Ki [3] [µM]	Ki [4] [µM]	Ki [5] [µM]	Ki [6] [µM]	Ki [7] [µM]	Ki [8] [µM]	Ki [9] [µM]	Ki [10] [µM]	Ki [11] [µM]	Ki [12] [µM]	Ki [13] [µM]	Compound
7.88	> 10	0.092	0.54	4.25	0.111	> 10	0.539	2.69	0.167	0.87	0.97	1.72	CCCCCCCCCCc1cccc2c1C[C@@H](CO)OC(=O)[C@H](C(C)C)N2C
4.83	6.15	0.149	0.083	1.59	0.037	4.05	1.14	0.61	0.062	0.412	2.36	0.675	CCCCCCCCCCc1ccc2c(c1)N(C)[C@@H](C(C)C)C(=O)O[C@H](CO)C2
5.36	30.3	0.415	0.411	6.33	0.189	> 10	4.69	2.07	0.358	4.58	5.75	2.82	CCCCCCCCCCCN1c2ccccc2C[C@@H](CO)OC(=O)[C@@H]1C(C)C
